The term MIC denotes the lowest concentration that inhibits growth of the organism.

In brackets after ≈: the same amount, converted by molar mass. Some results are limits rather than exact numbers.

Experiment [1] deals with Mycobacterium tuberculosis. The experiment in a line: Antibacterial activity against Mycobacterium bovis BCG under aerobic condition after 7 days by MTT assay. It is filed as functional. To be noted: variant bovis BCG, 168 h. In a few lines: (§1)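 MTT microdilution. Mid-log bacilli in 7H9 with 10% OADC, 0.5% glycerol, 0.05% Tween 80, seeded at 1 × 10⁴ CFU/0.1 mL (M. smegmatis) or 1 × 10⁵ CFU/0.1 mL (BCG, M. tuberculosis), then serially diluted sample added. Aerobic incubation at 37 °C; hypoxic incubation at 37 °C under N2 with 0.2% O2. MTT (0.5 mg/mL, 50 µL) added for 12 h more, OD560 read to give MIC.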
In general terms: Formazan colour is commonly taken as a measure of viable cells.

The test system of experiment [2] is Mycobacterium tuberculosis. Briefly: Antibacterial activity against Mycobacterium bovis BCG under hypoxic condition after 14 days by MTT assay. It is filed as functional. To be noted: variant bovis BCG, 336 h. A digest of the protocol:
as §1

As to `Cc1cc(=O)n2c3c(c4c(cc13)c(CO)cc(=O)n4C)OC2`, the MIC in experiment [1] and in experiment [2] was 1 µg/mL (≈ 3.35 µM) throughout.
As to `Cc1cc(=O)n2c3c(c4c(cc13)c(COC(=O)CCCc1cn(CCOCCOCCOCCOCCOCCOCCOCCOCCOCCOCCNC(=O)CCCC[C@@H]3SC[C@@H]5NC(=O)N[C@@H]53)nn1)cc(=O)n4C)OC2`, the MIC was 12.5 µg/mL (≈ 10.9 µM) in experiment [1] and 6.25 µg/mL (≈ 5.46 µM) in experiment [2].
The matching figures for `COC(=O)CCCc1cn(CCOCCOCCOCCOCCOCCOCCOCCOCCOCCOCCNC(=O)CCCC[C@@H]2SC[C@@H]3NC(=O)N[C@@H]32)nn1`: over 200 µg/mL and over 200 µg/mL.
For `NNC(=O)c1ccncc1` [ISONIAZID] the same measures were 0.05 µg/mL (≈ 0.365 µM) and over 100 µg/mL.

The values above are taken from ChEMBL document CHEMBL3585292, “Anti-dormant mycobacterial activity and target analysis of nybomycin produced by a marine-derived Streptomyces sp” (2015).
